Measured values reported in ChEMBL document CHEMBL2311343, “Investigations into the synthesis, radiofluorination and conjugation of a new [¹⁸F]fluorocyclobutyl prosthetic group and its in vitro stability using a tyrosine model system” (Bioorg Med Chem, 2013).
Values belong to the molecule of their own block, whether it stands above or below them.

Columns and labels:
[1] = Metabolic stability in Han Wistar rat hepatocytes at 1 uM after 16 mins; type: ADME, cell-based, Hepatocyte; settings: read-out: Stability
Method in brief: (§1)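 Hepatocytes isolated from Han Wistar rat liver by two-step perfusion and Percoll purification; viability by trypan blue. Incubated at 0.5×10^6 viable cells/mL in Williams' medium E + 5% FCS with 1 µM compound, shaken continuously. Aliquots taken at 2–60 min and quenched with cold methanol, frozen overnight, centrifuged. Supernatant analysed by LC-MS/MS.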

[2] = Metabolic stability in Han Wistar rat hepatocytes at 1 uM after 45 mins; type: ADME, cell-based, Hepatocyte; settings: read-out: Stability; method in brief: as §1
[3] = Metabolic stability in Han Wistar rat hepatocytes at 1 uM after 2 mins; type: ADME, cell-based, Hepatocyte; settings: read-out: Stability; method in brief: as §1
[4] = Metabolic stability in Han Wistar rat hepatocytes at 1 uM after 8 mins; type: ADME, cell-based, Hepatocyte; settings: read-out: Stability; method in brief: as §1
[5] = Metabolic stability in Han Wistar rat hepatocytes at 1 uM after 60 mins; type: ADME, cell-based, Hepatocyte; settings: read-out: Stability; method in brief: as §1
[6] = Metabolic stability in Han Wistar rat hepatocytes at 1 uM after 30 mins; type: ADME, cell-based, Hepatocyte; settings: read-out: Stability; method in brief: as §1
NCI-H460 [7] = experiment: Cellular uptake in human NCI-H460 cells assessed per 1-'5 cells at 0.2 MBq after 60 mins by gamma counting; type: ADME, cell-based; settings: nci-h460, 1 h
Method in brief: (§2)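 Sub-confluent cells seeded 1–2 days earlier (A549 and DU145 in DMEM + 10% FBS; NCI-H460 in DMEM/F-12 + 10% FBS). Washed with PBS, then incubated with 0.2 MBq radiotracer per well in PBS + 0.1% BSA (8% EtOH) at 37 °C, 5% CO2, for 10, 20, 30 and 60 min. Washed, lysed in 1 M NaOH and gamma-counted. Expressed as % applied dose per 10^5 cells, decay-corrected, in triplicate.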

DU-145 [8] = experiment: Cellular uptake in human DU145 cells assessed per 1-'5 cells at 0.2 MBq after 10 mins by gamma counting; type: ADME, cell-based; settings: du-145, 10 min; method in brief: as §2
NCI-H460 [9] = experiment: Cellular uptake in human NCI-H460 cells assessed per 1-'5 cells at 0.2 MBq after 10 mins by gamma counting; type: ADME, cell-based; settings: nci-h460, 10 min; method in brief: as §2
NCI-H460 [10] = experiment: Cellular uptake in human NCI-H460 cells at 0.2 MBq up to 60 mins by gamma counting in presence of L-3-FCBT; type: ADME, cell-based; settings: nci-h460, 1 h
DU-145 [11] = experiment: Cellular uptake in human DU145 cells at 0.2 MBq up to 60 mins by gamma counting in presence of L-3-FCBT; type: ADME, cell-based; settings: du-145, 1 h
[12] = Stability of the compound in human plasma at 22 MBq/mL up to 120 mins; type: ADME, cell-free; settings: read-out: Stability
Method in brief: (§3)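 Radiotracer at 22 MBq/mL incubated in human or rat plasma at 37 °C; sampled at 0, 30, 60, 90 and 120 min. Proteins precipitated with MeOH and centrifuged. Supernatant analysed by radio-HPLC and by radio-TLC (BuOH/AcOH/H2O 12:3:5). Intact tracer expressed as % of the 0 min sample.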

NCI-H460 [13] = experiment: Cellular uptake in human NCI-H460 cells at 0.2 MBq up to 60 mins by gamma counting in presence of FET; type: ADME, cell-based; settings: nci-h460, 1 h
A549 [14] = experiment: Cellular uptake in human A549 cells at 0.2 MBq up to 60 mins by gamma counting in presence of L-3-FCBT; type: ADME, cell-based; settings: a549, 1 h
[15] = (§4) Stability of the compound in rat plasma at 22 MBq/mL up to 120 mins; type: ADME, cell-free; settings: read-out: Stability; method in brief: as §3
DU-145 [16] = experiment: Cellular uptake in human DU145 cells at 0.2 MBq by gamma counting; type: ADME, cell-based; settings: TDE = time-dependent effect; method in brief: as §2
A549 [17] = experiment: Cellular uptake in human A549 cells assessed per 1-'5 cells at 0.2 MBq after 30 mins by gamma counting; type: ADME, cell-based; settings: a549, 0.5 h; method in brief: as §2
DU-145 [18] = experiment: Cellular uptake in human DU145 cells at 0.2 MBq up to 60 mins by gamma counting in presence of FET; type: ADME, cell-based; settings: du-145, 1 h
A549 [19] = experiment: Cellular uptake in human A549 cells assessed per 1-'5 cells at 0.2 MBq after 10 mins by gamma counting; type: ADME, cell-based; settings: a549, 10 min; method in brief: as §2
A549 [20] = experiment: Cellular uptake in human A549 cells at 0.2 MBq by gamma counting; type: ADME, cell-based; settings: TDE = time-dependent effect; method in brief: as §2
DU-145 [21] = experiment: Cellular uptake in human DU145 cells assessed per 1-'5 cells at 0.2 MBq after 60 mins by gamma counting; type: ADME, cell-based; settings: du-145, 1 h; method in brief: as §2
A549 [22] = experiment: Cellular uptake in human A549 cells at 0.2 MBq up to 60 mins by gamma counting in presence of FET; type: ADME, cell-based; settings: a549, 1 h
NCI-H460 [23] = experiment: Cellular uptake in human NCI-H460 cells at 0.2 MBq by gamma counting; type: ADME, cell-based; settings: TDE = time-dependent effect; method in brief: as §2
Plasma = experiment: as §4; type: ADME, cell-free; settings: 2 h; method in brief: as §3
[24] = Stability of the compound in human plasma at 22 MBq/mL after 5 mins; type: ADME, cell-free; settings: read-out: Stability
[25] = Lipophilicity, log D of the compound; type: physicochemical; settings: octanol/water
Method in brief: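 Shake-flask logD, run manually in two vials. Compound (0.1 mg) in octanol saturated with 10 mM phosphate buffer pH 7.4, sonicated 3 min, shaken 4 min at 20 °C. Phases separated by centrifugation, then quantified by reversed-phase HPLC with UV at 254 nm by peak area.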

remaining at 16 min, 1 µM [1]: 98%
remaining at 0.75 h, 1 µM [2]: 95%
remaining at 2 min, 1 µM [3]: 100%
remaining at 8 min, 1 µM [4]: 99%
remaining at 1 h, 1 µM [5]: 94%
remaining at 0.5 h, 1 µM [6]: 97%
SMILES: N[C@@H](Cc1ccc(O[C@H]2C[C@@H](F)C2)cc1)C(=O)O

Drug uptake (NCI-H460 [7]): 2.1%
Drug uptake (DU-145 [8]): 0.7%
Drug uptake (NCI-H460 [9]): 0.7%
Drug uptake (NCI-H460 [10]): Not Active
Drug uptake (DU-145 [11]): Not Active
remaining at 2 h, 22 MBq/mL [12]: > 99.9%
Drug uptake (NCI-H460 [13]): Not Active
Drug uptake (A549 [14]): Not Active
remaining at 2 h, 22 MBq/mL [15]: > 99.9%
Drug uptake (DU-145 [16]): tde
Drug uptake (A549 [17]): 5.8%
Drug uptake (DU-145 [18]): Not Active
Drug uptake (A549 [19]): 2.8%
Drug uptake (A549 [20]): tde
Drug uptake (DU-145 [21]): 2.1%
Drug uptake (A549 [22]): Not Active
Drug uptake (NCI-H460 [23]): tde
SMILES: N[C@@H](Cc1ccc(O[C@H]2C[C@@H]([18F])C2)cc1)C(=O)O

remaining at 2 h, 22 MBq/mL [12]: 87%
Stability (Plasma): Stable
remaining at 5 min, 22 MBq/mL [24]: 95%
SMILES: N[C@@H](Cc1ccc(OCC[18F])cc1)C(=O)O [FLORETYROSINE F18]

logD [25]: -1.51
SMILES: N[C@@H](Cc1ccc(OCCF)cc1)C(=O)O [O-(2-FLUOROETHYL)-L-TYROSINE]
